Screening results (PubChem)
M5 antag: blocks acetylcholine activation of human M5 receptor; CHO-hM5 cells, Fluo-8 calcium fluorescence, ACh EC80; inhibition, % at 3 µM; hit rate 0.59% among 360,000;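 active means inhibition above a per-plate cutoff, the mean of that plate's test compounds plus 3 SD, cut at about 27% in these data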
Target sequence (P08912 whole entry, looked up): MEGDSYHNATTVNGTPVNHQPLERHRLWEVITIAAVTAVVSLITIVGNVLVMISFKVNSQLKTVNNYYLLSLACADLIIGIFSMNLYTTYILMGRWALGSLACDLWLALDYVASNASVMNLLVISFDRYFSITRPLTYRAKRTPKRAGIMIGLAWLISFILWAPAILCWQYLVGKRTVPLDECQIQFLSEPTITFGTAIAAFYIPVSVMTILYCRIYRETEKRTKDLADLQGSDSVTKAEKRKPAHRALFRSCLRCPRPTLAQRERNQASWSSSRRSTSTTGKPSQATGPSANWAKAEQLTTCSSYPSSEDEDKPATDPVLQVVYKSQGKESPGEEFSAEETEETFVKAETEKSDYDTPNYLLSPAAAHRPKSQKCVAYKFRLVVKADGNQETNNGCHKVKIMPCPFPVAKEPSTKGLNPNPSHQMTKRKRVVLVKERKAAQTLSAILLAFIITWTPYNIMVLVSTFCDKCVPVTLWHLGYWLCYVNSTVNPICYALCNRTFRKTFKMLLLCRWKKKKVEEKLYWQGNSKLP
M5 PAM: CHRM5 positive allosteric modulation; P08912; CHO-K1 hM5, Fluo-8 calcium, ACh EC20 PAM; 0% = ACh EC20, 100% = ACh EC100; activation, % at 3 µM; hit rate 0.3% among 360,000; AID 624038;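 active means activation above the run cutoff, the mean activation of all test compounds plus 3 SD, cut at about 18% in these data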
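Test system: CHO-K1 hM5 cells / Doses: single-point, 3 µM nominal / Times: Post-acetylcholine fluorescence recording 140 s / Technique: Fluo-8 calcium fluorescence / Measure: Max/basal fluorescence ratio as % of EC20–EC100 ACh window / Benchmarks: low control EC20 acetylcholine (0%), high control EC100 acetylcholine (100%) / Replicates: one well per compound, no replicates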
CHRM4 agonist: agonists of human muscarinic M4 receptor (CHRM4); activation, % at 3 µM; hit rate 0.14% among 360,000; CHO-K1 hM4/Gqi5, Fluo-8 calcium fluorescence; vehicle 0%, full acetylcholine response 100%; P08173;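 active means activation above the run mean over all test wells plus 3 SD, cut at about 32% in these data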;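 further: peak over basal fluorescence ratio per well then scaled between controls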
CHRM5 agonist: CHRM5 agonism in calcium assay | P08912 | CHO-K1 hM5 cells, Fluo-8 calcium fluorescence; 0% DMSO wells, 100% maximal acetylcholine response | activation, % at 3 µM | hit rate 0.19% among 360,000 | AID 624037;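 active means activation above the run's mean over test compounds plus 3 SD, cut at about 23% in these data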;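 further: signal is peak over basal fluorescence ratio across the kinetic read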
M4 PAM: CHRM4 positive allosteric modulation | CHO-K1 hM4/Gqi5, Fluo-8 calcium fluorescence, ACh EC20; 0% = ACh EC20, 100% = maximal ACh | activation, % at 3 µM | hit rate 0.4% among 360,000 | AID 624126;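 active means activation above its plate's cutoff, the mean activation of sample wells plus 3 SD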
CHRM4 antagonist: blocks acetylcholine activation of human M4 receptor | P08173 | CHO-hM4 cells, ACh EC80, Fluo-8 calcium fluorescence | inhibition, % at 3 µM | hit rate 0.73% among 360,000;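 active means inhibition above its plate's cutoff, the mean inhibition of sample wells plus 3 SD, cut at about 27% in these data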
Hits are given with their value; ! = not active in a repeat. The list is not random: actives were taken first. Their share in the collection is about 1.9%.

`CC(O)(C(=O)c1ccccc1)c1ccccc1` (stereo unspecified) gave M5 antag inactive, M5 PAM inactive, CHRM4 agonist inactive, CHRM5 agonist inactive, M4 PAM inactive and CHRM4 antagonist inactive.
O=C(Nc1ccc(S(=O)(=O)N2CCOCC2)cc1)c1cc(-c2cc(Cl)ccc2O)n[nH]1 was read as M5 antag 29.0, M5 PAM inactive, CHRM4 agonist inactive, CHRM5 agonist inactive, M4 PAM inactive and CHRM4 antagonist inactive.
Screening O=C(Nc1ccccc1)Nc1ccccc1C(=O)NCc1ccccc1 returned M5 antag inactive, M5 PAM inactive, CHRM4 agonist inactive, CHRM5 agonist inactive, M4 PAM inactive and CHRM4 antagonist inactive.
`N#CC1=C(N)OC(c2ccccc2)=C(C#N)C1c1ccc2c(c1)OCO2` (stereo unspecified) gave M5 antag inactive, M5 PAM inactive, CHRM4 agonist inactive, CHRM5 agonist inactive, M4 PAM inactive and CHRM4 antagonist inactive.
Screening Cc1ccc(CS(=O)(=O)c2ncc(Cl)c(C(=O)Nc3ccc(OC(F)F)cc3)n2)cc1 returned M5 antag inactive, M5 PAM inactive, CHRM4 agonist inactive, CHRM5 agonist inactive, M4 PAM inactive and CHRM4 antagonist 56.
Screening C[C@@]12C(=O)Nc3ccc(Br)cc3C(=O)N1[C@H]1c3ccccc3OC[C@@H]1[C@@H]2c1ccccc1 returned M5 antag inactive, M5 PAM inactive, CHRM4 agonist inactive, CHRM5 agonist inactive, M4 PAM inactive and CHRM4 antagonist 35.
O=C(O)C1CCCN1S(=O)(=O)c1cccc(S(=O)(=O)N2CCCC2C(=O)O)c1 (stereo unspecified) was read as M5 antag inactive, M5 PAM inactive, CHRM4 agonist inactive, CHRM5 agonist inactive, M4 PAM inactive and CHRM4 antagonist 32.3.
`O=[N+]([O-])c1ccc2c(c1)Cc1cc(F)ccc1-2` gave M5 antag inactive, M5 PAM inactive, CHRM4 agonist inactive, CHRM5 agonist inactive, M4 PAM inactive and CHRM4 antagonist inactive.
Screening CC(NC(=O)c1ccc(Cl)cc1Cl)C(c1ccccc1)N1CCOCC1 (stereo unspecified) returned M5 antag inactive, M5 PAM inactive, CHRM4 agonist inactive, CHRM5 agonist inactive, M4 PAM inactive and CHRM4 antagonist inactive.
CSc1nc(N)nc2c1ncn2C1OC(CO)C(O)C1O (stereo unspecified) was read as M5 antag 33, M5 PAM inactive, CHRM4 agonist inactive, CHRM5 agonist inactive, M4 PAM inactive and CHRM4 antagonist inactive.
Cc1c(P(=S)(c2ccccc2)c2ccccc2)[n+]2ccccc2n1C/C=C/c1ccccc1 was read as M5 antag inactive, M5 PAM inactive, CHRM4 agonist inactive, CHRM5 agonist inactive, M4 PAM inactive and CHRM4 antagonist 29.
Cc1onc(-c2ccccc2)c1C(=O)NNC(=S)NC(=O)c1ccc(Br)cc1 was read as M5 antag inactive, M5 PAM inactive, CHRM4 agonist 61, CHRM5 agonist 35, M4 PAM inactive and CHRM4 antagonist inactive.
For O=S(=O)(/C=C/C=C/S(=O)(=O)c1ccccc1)c1ccccc1 the results were M5 antag inactive, M5 PAM inactive, CHRM4 agonist inactive, CHRM5 agonist inactive, M4 PAM inactive and CHRM4 antagonist 43.
CS(=O)(=O)c1ccc2nc(NC(=O)Nc3cccc(Cl)c3)sc2c1 was read as M5 antag 31.8, M5 PAM inactive, CHRM4 agonist inactive, CHRM5 agonist inactive, M4 PAM inactive and CHRM4 antagonist inactive.
Screening Cc1ccccc1OCCn1cnc2c(N)ncnc21 returned M5 antag inactive, M5 PAM inactive, CHRM4 agonist inactive, CHRM5 agonist inactive, M4 PAM 16 and CHRM4 antagonist inactive.
For Cc1cc(C)n2ncc(C(=O)NCc3ccccc3)c2n1 the results were M5 antag inactive, M5 PAM 31, CHRM4 agonist inactive, CHRM5 agonist inactive, M4 PAM inactive and CHRM4 antagonist inactive.
Screening O=C1N/C(=C/c2ccc(N3CCCC3)cc2)C(=O)N1c1ccccc1 returned M5 antag inactive, M5 PAM inactive, CHRM4 agonist inactive, CHRM5 agonist inactive, M4 PAM inactive and CHRM4 antagonist inactive.
For Cc1nc(Cl)sc1C(=O)O the results were M5 antag inactive, M5 PAM inactive, CHRM4 agonist inactive, CHRM5 agonist inactive, M4 PAM 34 and CHRM4 antagonist inactive.
COc1ccc(N2CCN(C(=O)CCS(=O)(=O)c3ccc4c(c3)CCN4C(=O)C3CC3)CC2)cc1 was read as M5 antag inactive, M5 PAM inactive, CHRM4 agonist inactive, CHRM5 agonist inactive, M4 PAM inactive and CHRM4 antagonist inactive.
